High-throughput results: PubChem, several laboratories
A selection: hits, their analogues and other compounds. The true share with any hit is near 1.1%.
FXIIa inh: blocks human coagulation factor XIIa protease activity; purified FXIIa, Boc-QGR-AMC fluorogenic substrate, 2 h; inhibition, % at 5 µM; 0.3% of 220,000 active; AID 800; in the data active means inhibition above about 40%;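 further: 0% = enzyme with no compound and 100% = blank without enzyme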
FXIa inh 1536: inhibitors of human coagulation factor XIa. P03951. purified FXIa, Boc-Glu-Ala-Arg-AMC fluorogenic substrate. inhibition, % at 5 µM. 0.14% of 220,000 active;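 active means inhibition of at least 40%; inactive means inhibition below 40%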;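 further: fluorescence of freed AMC excited at 355 nm; 0% = enzyme without compound and 100% = no enzyme blank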
hK5 inh: blocks human kallikrein 5 protease activity | 0.59% of 210,000 active | recombinant hK5, fluorogenic AMC substrate cleavage | inhibition, % at 5 µM | Q9Y337;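 active means inhibition of 40% or more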;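 further: 0% = enzyme controls without compound and 100% = no-enzyme blanks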
Target sequence (Q9Y337 67-293 limits assumed): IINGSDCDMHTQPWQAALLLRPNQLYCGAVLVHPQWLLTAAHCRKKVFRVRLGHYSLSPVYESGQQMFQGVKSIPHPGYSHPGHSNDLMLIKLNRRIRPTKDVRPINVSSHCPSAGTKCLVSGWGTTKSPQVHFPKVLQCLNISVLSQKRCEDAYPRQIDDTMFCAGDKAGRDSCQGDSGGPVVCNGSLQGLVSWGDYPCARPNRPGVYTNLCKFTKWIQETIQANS
Furin inhibitor: blocks human furin protease activity; 0.061% of 220,000 active; P09958; AID 463115; inhibition, % at 20 µM or 30 µM; purified furin, fluorogenic substrate cleavage; in the data active means inhibition above about 25%
Thrombin inh: inhibitors of human thrombin; alpha-thrombin, Boc-VPR-AMC fluorogenic substrate cleavage; inhibition, % at 5 µM; 0.26% of 220,000 active;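 active means inhibition at or above 40%; inactive means inhibition below 40%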;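 further: 0% = enzyme with no compound and 100% = wells without enzyme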
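signal = AMC fluorescence, 355/460 nm | material = human alpha-thrombin enzyme | control set = enzyme without compound as high, wells lacking enzyme as low | times = reaction at room temperature | read-out basis = percent inhibition scaled between no-compound controls and no-enzyme blanks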
* marks the source's active call; other numbers are inactive results; nt = no result shown.

SMILES | FXIIa inh | FXIa inh 1536 | hK5 inh | Furin inhibitor | Thrombin inh
CC(C)N=Cc1c(O)[nH]c2ccccc12 | 46* | 14 | -15 | -17 | 4
O=C(O)CCCC(=O)N1CCN(C(c2ccccc2)c2ccccc2)CC1 | 6 | 7 | 52* | -15 | 16
O=C(NC(=S)Nc1ccc(S(=O)(=O)Nc2nccs2)cc1)c1ccccc1F | 77* | 28 | 10 | -21 | 19
CN(/N=C/c1ccc2c(c1)OCO2)c1nc(N2CCOCC2)nc(N2CCOCC2)n1 | 100* | 1 | -3 | -11 | -11
COc1ccc(CC(=O)Nc2ccccc2N2CCOCC2)cc1OC | 7 | 2 | 4 | -22 | -5
COc1ccc(-c2nsc(SCC(=O)NCC3CCCO3)n2)cc1 (stereo not drawn) | 5 | -5 | -7 | -4 | -23
Cc1cccc(Nc2cc(C)c3c(O)cccc3n2)c1C | 9 | 5 | -7 | -8 | 0
CCC(CC)c1nnc(NC(=O)Oc2ccccc2)s1 | 43* | 30 | 2 | -3 | 2
CCOC(=O)c1c(N)nn(C(=O)C(C)C)c1-c1ccc(OC)cc1 | 6 | -1 | -14 | -21 | -4
CSc1nc(-c2ccccc2)nn1C(=O)c1ccc(Cl)cc1 | 17 | 20 | 68* | -4 | 84*
O=Cc1cn(-c2ccc(F)cc2)c2ccccc12 | 14 | 18 | 42* | -17 | 21
CCOC(=O)c1sc(N)c(C#N)c1CSc1nc2ccc(C)cc2[nH]1 | 11 | 0 | 40* | -2 | 5
CNc1nc(NCCOC23CC4CC(CC(C4)C2)C3)nc(OCC(F)(F)F)n1 | 13 | 10 | 3 | 29* | 1
O=C(Cn1[nH]c(=O)c2ccccc2c1=O)Nc1cccc(S(=O)(=O)N2CCCCCC2)c1 | nt | 52* | 27 | 8 | 22
C=C1CC(C(=O)N/N=C/c2ccccc2)C1 | 13 | 9 | -9 | -24 | -1
CCC(=O)N1CCN=C1SCc1ccccc1 | 29 | 11 | 41* | -36 | 14
CC1(C)CC(=O)c2cnc(NC(=O)Cc3ccc(Cl)cc3)nc2C1 | 2 | 1 | 86* | -22 | 36
CCN(CC(=O)NC(C)(C)C)C(=O)c1ccc2c(c1)S(=O)(=O)c1ccccc1C2=O | 6 | 2 | -1 | -22 | 1
Cc1ccc(-c2c[n+](CC(=O)Nc3nc(-c4ccc(F)cc4)cs3)c3n2CCC3)cc1 | 27 | 6 | 49* | -9 | 21
CC1(C)CC(=O)C(C=Nc2ccc(NC3=C(C#N)C(=O)CC(C)(C)C3)cc2)=C(O)C1 | 5 | -2 | -2 | 14 | -3
CCn1c(=O)c(C)nn2c3ccccc3nc12 | 6 | 0 | -1 | -19 | -5
Cc1ccn(CC(=O)O)c(=O)c1 | 58* | 28 | -2 | -37 | -6
CC(C)C(=O)n1nc(-c2cccnc2)nc1NCc1cccs1 | -3 | 13 | -6 | -25 | 100*
COc1ccc(C2C(C#N)=C(N)Oc3c2c(-c2ccccc2)nn3-c2ccccc2)c(OC)c1OC (stereo not drawn) | 8 | 0 | -16 | -23 | -9
CCCCCC(=O)OCCc1c(C)nc2nc[nH]n2c1=O | 3 | 3 | 14 | -3 | 3
SMILES | FXIIa inh | FXIa inh 1536 | hK5 inh | Furin inhibitor | Thrombin inh
CCc1ccc(C2c3[nH]c4ccccc4c3CCN2C(=O)c2cc[n+]([O-])cc2)cc1 (stereo not drawn) | 30 | 16 | 50* | -3 | 36
Cc1cc(C)n(/N=C/c2ccccc2)c(=O)c1C#N | 57* | 0 | -11 | -6 | -6
Cc1cc(C)cc(OCC(=O)Nc2ccc(N3CCCC3)cc2)c1 | 45* | 16 | 6 | -25 | 2
CCCCNC(=O)COC(=O)CNC(=O)c1cc(Cl)cc([N+](=O)[O-])c1 | 5 | 5 | -3 | -28 | -7
COc1ccc(C)cc1NC(=O)CSc1nnc(COc2ccc(Cl)cc2)n1Cc1ccco1 | 52* | 15 | -3 | 2 | -7
Cc1cc(=O)[nH]c(SCC(=O)NCC2CCCO2)n1 (stereo not drawn) | 2 | -7 | -3 | -16 | 42*
O=c1oc(-c2cccnc2)nc2ccccc12 | -3 | 3 | 9 | -24 | 82*
Cc1ccc(C(=O)Nc2ccc(Cl)cn2)cc1S(=O)(=O)N1CCOCC1 | 23 | 2 | 41* | -26 | 19
COc1ccccc1NC(=S)N(Cc1ccco1)Cc1cc2cc(C)ccc2[nH]c1=O | 16 | 14 | 38 | -14 | 48*
CN1CCN(C(=S)c2cn(CCOc3ccccc3F)c3ccccc23)CC1 | 8 | -3 | 1 | -27 | -9
Cn1c(CSCCOc2ccccc2)n[nH]c1=S | 0 | -9 | 53* | -1 | -5
COc1cccc(NC(=S)NCCC(c2ccccc2)c2ccccc2)c1 | 0 | -15 | -20 | -7 | 41*
COc1ccccc1C1C=C(c2ccc(Cl)cc2)Nc2nc(N3C(=O)CCC3=O)nn21 (stereo not drawn) | 13 | 3 | -34 | -16 | 50*
CC(C)c1ccc(N2C(=O)CC(NNC(=O)c3cccnc3)C2=O)cc1 (stereo not drawn) | 3 | -1 | 1 | -9 | -2
CCN(CC)c1cc(C)c2cc(NC(=O)CNC(C)=O)ccc2n1 | -7 | -8 | 142* | -6 | 0
COc1ccc(-n2nc(C(=O)c3cccs3)cc(-c3nc4ccccc4[nH]3)c2=N)cc1 | 20 | 14 | -19 | -8 | 57*
Cc1ccc(S(=O)(=O)Nc2cccnc2Oc2ccc(Cl)cc2)cc1 | 44* | 17 | 28 | 4 | 47*
COC(=O)COc1ccc(S(=O)(=O)NCC2CCCO2)cc1Cl (stereo not drawn) | -5 | -5 | -2 | 31* | -15
Cc1c(NC(=S)/C=C2\N(C)c3ccccc3C2(C)C)c(=O)n(-c2ccccc2)n1C | 19 | 10 | 67* | -17 | 26
O=C(NCCSc1ccccc1)c1ccccc1 | 0 | -6 | 89* | -7 | 0
COC(=O)C(NC(=O)c1ccccc1)(Nc1nc(C)cs1)C(F)(F)F (stereo not drawn) | 10 | -4 | -13 | -18 | -16
Cc1cccc(/C=N/n2c(C)cc(C)c(C#N)c2=O)c1 | 7 | 3 | -5 | -7 | -3
CCOC(=O)c1c(CC(C)C)csc1/N=C/C1C(=O)CC(C)(C)CC1=O | 6 | 1 | 18 | -15 | 2
O=C(Nc1ccc(Br)cc1)c1ccco1 | 13 | 2 | -17 | -9 | -9
Cc1cccc(CS(=O)(=O)c2nnc([C@H](Cc3ccccc3)NC(=O)OC(C)(C)C)o2)c1 | 30 | 17 | -7 | -15 | 29
COc1ccccc1C(=O)Nc1ccc(S(=O)(=O)NC2=NCCCCC2)cc1 | 25 | 26 | 52* | -2 | 13
Cc1c(N=C/C=C2/N(C)c3ccccc3C2(C)C)c(=O)n(-c2ccccc2)n1C | 19 | 14 | -6 | 26* | 4
